The record followed here is ChEMBL document CHEMBL5252603, “Discovery of 2-aminoquinolone acid derivatives as potent inhibitors of SARS-CoV-2” (Bioorg Med Chem Lett, 2023).

Some results are limits rather than exact numbers.

One data set deals with Vero. Nature of the data set: Cytotoxicity against african green monkey Vero cells. It counts as toxicity, cell-based. Conditions: chlorocebus sabaeus. In a few lines: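 Uninfected Vero cells were tested in parallel with the antiviral immunocytochemistry assay. CC50 was derived from at least two independent experiments.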
The next data set concerns SARS-CoV-2. The data set can be described thus: Antiviral activity against Severe acute respiratory syndrome coronavirus 2 infected in Vero cells. It counts as functional, organism-based. Particulars: Severe acute respiratory syndrome coronavirus 2, Vero.
Data set [1] is described as follows: Selectivity index, ratio of CC50 for african green monkey Vero cells to EC50 for Severe acute respiratory syndrome coronavirus 2. It counts as toxicity. Conditions: read-out: Ratio CC50/EC50.
The nature of data set [2]: Microsomal stability in human liver microsomes assessed as compound remaining after 30 mins in presence of NADPH. It counts as ADME, Microsome. Particulars: read-out: Stability. A general note: Liver microsomes are a subcellular fraction often used to study metabolism.
The next data set concerns CHO-K1. Nature of the data set: Cytotoxicity against CHO-K1 cells. Particulars: chinese hamster. The data set is classed as toxicity, cell-based, Cricetulus griseus. In a few lines:
(§1)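 Cell viability was measured by the EZ-Cytox assay, with CC50 as the read-out. Cell lines: HFL-1, human embryonic lung; L929, mouse fibroblast; NIH 3T3, mouse embryonic fibroblast; CHO-K1, Chinese hamster ovary.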

The next data set deals with CYP2C9 (Homo sapiens, UniProt P11712). The data set can be described thus: Inhibition of human CYP2C9 at 10 uM relative to control. It counts as ADME.
For the next data set, the target named is CYP2D6 (Homo sapiens, UniProt P10635). The data set can be described thus: Inhibition of human CYP2D6 at 10 uM relative to control. It counts as ADME.
In a further data set the target is CYP3A4 (Homo sapiens, UniProt P08684). Nature of the data set: Inhibition of human CYP3A4 at 10 uM relative to control. The data set is classed as ADME.
Data set [3] is described as follows: Microsomal stability in mouse liver microsomes assessed as compound remaining after 30 mins in presence of NADPH. Particulars: read-out: Stability. The data set is classed as ADME, Microsome.
The nature of data set [4]: Microsomal stability in dog liver microsomes assessed as compound remaining after 30 mins in presence of NADPH. The data set is classed as ADME, Canis lupus familiaris, Microsome. Particulars: read-out: Stability.
Data set [5] deals with Voltage-gated inwardly rectifying potassium channel KCNH2 (Homo sapiens, UniProt Q12809). Nature of the data set: Binding affinity to human ERG. The data set is classed as toxicity. The method in brief: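 hERG fluorescence polarization ligand-binding assay; IC50 read-out.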
A further data set concerns the target T1, CYP1A2 (Homo sapiens, UniProt P05177).
T1 sequence (P05177 whole entry): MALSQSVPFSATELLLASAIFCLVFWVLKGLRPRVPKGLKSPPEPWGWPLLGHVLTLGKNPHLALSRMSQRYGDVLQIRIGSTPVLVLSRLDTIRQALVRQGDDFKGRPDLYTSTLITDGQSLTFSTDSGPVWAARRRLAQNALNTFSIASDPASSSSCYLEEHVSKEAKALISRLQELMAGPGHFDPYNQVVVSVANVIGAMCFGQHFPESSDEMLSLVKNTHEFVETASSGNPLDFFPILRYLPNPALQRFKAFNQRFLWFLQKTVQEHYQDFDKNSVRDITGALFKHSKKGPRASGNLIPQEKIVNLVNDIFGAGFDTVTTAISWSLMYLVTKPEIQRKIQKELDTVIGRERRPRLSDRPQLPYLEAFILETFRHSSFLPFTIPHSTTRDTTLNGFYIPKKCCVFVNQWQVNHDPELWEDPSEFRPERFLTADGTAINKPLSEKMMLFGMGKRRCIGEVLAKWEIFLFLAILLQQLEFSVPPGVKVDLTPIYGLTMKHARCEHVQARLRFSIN
The data set can be described thus: Inhibition of human CYP1A2 at 10 uM relative to control. The data set is classed as ADME.

The next data set has as its system L929. The data set can be described thus: Cytotoxicity against mouse L929 cells. The data set is classed as toxicity, cell-based. In a few lines:
as §1

A further data set concerns NIH3T3. The data set can be described thus: Cytotoxicity against mouse NIH3T3 cells. It counts as toxicity, cell-based. The method in brief: as §1
A short description of data set [6]: Microsomal stability in rat liver microsomes assessed as compound remaining after 30 mins in presence of NADPH. It counts as ADME, Microsome. Particulars: read-out: Stability.
The subject of a further data set is HFL1. Nature of the data set: Cytotoxicity against human HFL1 cells. It counts as toxicity, cell-based. In a few lines: as §1
The target in another data set is CYP2C19 (Homo sapiens, UniProt P33261). The data set can be described thus: Inhibition of human CYP2C19 at 10 uM relative to control. It counts as ADME.

Usually CC50 stands for the concentration that lowers cell viability or growth by half. The term EC50 denotes the concentration that produces a half-maximal response. One may read the inhibition as how much of the control response was suppressed. As usually defined, the IC50 is the concentration that inhibits the measured activity by half.

Voltage-gated inwardly rectifying potassium channel KCNH2, sequence (Q12809 whole entry): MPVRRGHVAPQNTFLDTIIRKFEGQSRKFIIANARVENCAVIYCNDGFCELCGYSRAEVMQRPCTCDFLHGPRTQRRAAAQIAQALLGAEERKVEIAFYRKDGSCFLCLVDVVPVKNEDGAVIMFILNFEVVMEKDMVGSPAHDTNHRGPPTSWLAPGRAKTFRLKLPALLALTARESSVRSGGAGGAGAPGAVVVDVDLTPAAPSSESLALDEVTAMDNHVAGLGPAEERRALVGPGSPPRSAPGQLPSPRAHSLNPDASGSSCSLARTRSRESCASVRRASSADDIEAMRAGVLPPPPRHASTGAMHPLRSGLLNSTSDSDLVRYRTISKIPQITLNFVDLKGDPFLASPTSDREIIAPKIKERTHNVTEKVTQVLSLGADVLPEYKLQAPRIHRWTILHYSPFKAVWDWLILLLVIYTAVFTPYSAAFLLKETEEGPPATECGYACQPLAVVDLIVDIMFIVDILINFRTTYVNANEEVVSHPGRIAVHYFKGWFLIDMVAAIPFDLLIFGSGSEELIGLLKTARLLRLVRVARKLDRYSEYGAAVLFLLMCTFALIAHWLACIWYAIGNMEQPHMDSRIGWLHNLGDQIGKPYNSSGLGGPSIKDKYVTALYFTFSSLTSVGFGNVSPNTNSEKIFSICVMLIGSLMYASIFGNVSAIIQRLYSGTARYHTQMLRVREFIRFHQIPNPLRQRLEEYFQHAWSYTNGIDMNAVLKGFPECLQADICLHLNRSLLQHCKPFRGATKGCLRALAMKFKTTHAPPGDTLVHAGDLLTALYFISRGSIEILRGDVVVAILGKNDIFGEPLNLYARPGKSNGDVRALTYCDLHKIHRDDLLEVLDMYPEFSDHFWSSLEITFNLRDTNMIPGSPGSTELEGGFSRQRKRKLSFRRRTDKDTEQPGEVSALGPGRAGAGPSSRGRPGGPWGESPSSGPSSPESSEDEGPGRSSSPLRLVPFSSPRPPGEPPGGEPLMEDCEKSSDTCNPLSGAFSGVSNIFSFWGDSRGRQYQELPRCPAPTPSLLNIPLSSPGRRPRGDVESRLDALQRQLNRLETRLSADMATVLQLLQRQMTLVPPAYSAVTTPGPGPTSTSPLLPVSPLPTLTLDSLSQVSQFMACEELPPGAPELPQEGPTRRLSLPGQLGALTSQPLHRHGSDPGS
CYP2C9, sequence (P11712 whole entry): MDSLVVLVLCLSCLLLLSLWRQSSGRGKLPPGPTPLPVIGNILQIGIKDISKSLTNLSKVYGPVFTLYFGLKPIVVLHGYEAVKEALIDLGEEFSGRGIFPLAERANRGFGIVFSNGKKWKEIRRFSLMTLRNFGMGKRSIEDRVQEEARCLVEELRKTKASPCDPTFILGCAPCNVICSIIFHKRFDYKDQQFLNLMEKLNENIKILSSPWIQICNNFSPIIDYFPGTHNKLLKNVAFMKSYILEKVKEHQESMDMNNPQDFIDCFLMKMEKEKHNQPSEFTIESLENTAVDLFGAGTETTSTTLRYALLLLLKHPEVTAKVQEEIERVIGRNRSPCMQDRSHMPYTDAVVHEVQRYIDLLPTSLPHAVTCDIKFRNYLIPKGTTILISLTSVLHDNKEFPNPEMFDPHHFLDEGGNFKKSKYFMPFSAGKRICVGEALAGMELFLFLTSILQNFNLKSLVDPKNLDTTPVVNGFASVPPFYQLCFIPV
CYP3A4, sequence (P08684 whole entry): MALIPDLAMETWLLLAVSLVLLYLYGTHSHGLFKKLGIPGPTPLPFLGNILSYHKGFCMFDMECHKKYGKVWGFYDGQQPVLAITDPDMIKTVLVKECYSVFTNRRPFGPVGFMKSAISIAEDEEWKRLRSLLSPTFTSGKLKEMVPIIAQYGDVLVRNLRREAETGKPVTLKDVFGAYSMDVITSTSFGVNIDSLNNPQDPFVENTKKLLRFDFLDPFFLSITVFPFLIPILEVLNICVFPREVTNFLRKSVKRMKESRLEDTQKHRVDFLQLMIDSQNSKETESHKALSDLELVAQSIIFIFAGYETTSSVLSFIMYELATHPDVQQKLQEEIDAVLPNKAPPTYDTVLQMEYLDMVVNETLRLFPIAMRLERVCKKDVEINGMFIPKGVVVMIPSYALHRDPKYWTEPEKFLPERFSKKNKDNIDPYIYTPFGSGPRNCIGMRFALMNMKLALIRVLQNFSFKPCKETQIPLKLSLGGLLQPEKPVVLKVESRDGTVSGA
CYP2D6, sequence (P10635 whole entry): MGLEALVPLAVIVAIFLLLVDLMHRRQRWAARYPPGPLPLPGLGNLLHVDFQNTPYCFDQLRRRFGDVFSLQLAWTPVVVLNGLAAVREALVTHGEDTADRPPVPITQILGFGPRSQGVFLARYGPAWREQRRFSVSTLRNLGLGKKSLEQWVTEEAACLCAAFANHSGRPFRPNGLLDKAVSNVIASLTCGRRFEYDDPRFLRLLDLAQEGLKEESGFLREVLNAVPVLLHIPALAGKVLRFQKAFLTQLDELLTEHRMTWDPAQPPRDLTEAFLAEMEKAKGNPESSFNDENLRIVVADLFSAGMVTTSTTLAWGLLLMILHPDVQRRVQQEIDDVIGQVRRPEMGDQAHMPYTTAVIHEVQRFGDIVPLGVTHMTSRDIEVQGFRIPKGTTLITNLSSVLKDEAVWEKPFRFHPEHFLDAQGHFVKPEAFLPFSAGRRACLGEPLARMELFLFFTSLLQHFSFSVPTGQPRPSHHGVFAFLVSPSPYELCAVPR
CYP2C19, sequence (P33261 whole entry): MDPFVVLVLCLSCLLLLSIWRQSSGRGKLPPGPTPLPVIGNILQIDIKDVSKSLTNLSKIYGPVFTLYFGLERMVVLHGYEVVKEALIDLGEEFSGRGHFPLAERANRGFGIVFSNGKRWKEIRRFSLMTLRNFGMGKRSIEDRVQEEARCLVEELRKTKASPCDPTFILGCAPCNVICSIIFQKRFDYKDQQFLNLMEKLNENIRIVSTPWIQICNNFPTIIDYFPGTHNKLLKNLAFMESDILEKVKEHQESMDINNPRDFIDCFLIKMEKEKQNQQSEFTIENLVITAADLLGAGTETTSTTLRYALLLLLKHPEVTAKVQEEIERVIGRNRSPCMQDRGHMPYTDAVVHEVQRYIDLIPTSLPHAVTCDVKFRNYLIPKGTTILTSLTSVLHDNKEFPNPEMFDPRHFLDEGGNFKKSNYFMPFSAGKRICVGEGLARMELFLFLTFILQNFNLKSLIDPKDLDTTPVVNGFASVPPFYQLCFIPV

Regarding `CCC(CC)COC(=O)[C@H](C)N[P@](=O)(OC[C@H]1O[C@@](C#N)(c2ccc3c(N)ncnn23)[C@H](O)[C@@H]1O)Oc1ccccc1`, in the data set on Vero, the CC50 was over 25 µM.

`CC(C)(C)[C@H](NC(=O)C(F)(F)F)C(=O)N1C[C@H]2[C@@H]([C@H]1C(=O)N[C@H](C#N)C[C@@H]1CCNC1=O)C2(C)C` came in with a CC50 with Vero of over 25 µM.

In the case of `COC(=O)c1c([S+](C)[O-])[nH]c2cc(Cl)ccc2c1=O` (stereo not drawn), the midpoint of cytotoxicity in the data set on Vero, the CC50, lay at 12 µM. Moreover, the EC50 with SARS-CoV-2 amounted to 9.4 µM. The selectivity ratio in [1] is 1.3.

In turn, `CN(C)CCCNc1[nH]c2cc(Cl)ccc2c(=O)c1C(=O)O` gave a half-maximal cytotoxic concentration (CC50) in the data set with Vero of over 25 µM. Also, the EC50 in the data set on SARS-CoV-2 was over 25 µM. Also, the selectivity ratio in data set [1] was determined as 1.

`O=C(O)c1c(Nc2cccc(F)c2)[nH]c2cc(Cl)ccc2c1=O`: the 50% cytotoxic concentration (CC50) in the data set with Vero was over 25 µM; with CHO-K1 it was 55 µM; in the data set on L929 it was over 100 µM; with NIH3T3 it was 67 µM; with HFL1 it was 48 µM. In addition, the remaining at 0.5 h was found to be 62% in data set [2], 24% in data set [3], 65% in data set [4] and 14% in data set [6]. The inhibition at 10 µM on CYP2C9 was 59%; against CYP2D6, 3%; at CYP3A4, under 1%; at CYP1A2, 72%; on CYP2C19, 9%. This compound also had a 50% effective concentration (EC50) in the data set with SARS-CoV-2 of 1.5 µM. The IC50 in data set [5] was over 100 µM. The selectivity ratio in data set [1] came out at 16.

In the data set with Vero, `O=C(O)c1c(Nc2cccc(F)c2)[nH]c2ccccc2c1=O` had a CC50 of over 25 µM. The response in the data set on SARS-CoV-2 was half-maximal at 4 µM (EC50). In data set [1], the selectivity ratio was 6.2.

Take `O=C(O)c1c(Nc2cccc(F)c2)[nH]c2ccc(Cl)cc2c1=O`: in the data set on Vero, the CC50 was over 25 µM. Further, the EC50 in the data set with SARS-CoV-2 came to 1.5 µM. Further, the selectivity ratio in [1] stood at 17.

The compound `O=c1cc(Nc2cccc(F)c2)[nH]c2cc(F)c(F)cc12` returned a CC50 with Vero of over 25 µM. The EC50 with SARS-CoV-2 was over 25 µM. The selectivity ratio in data set [1] is 1.

`COC(=O)c1c([S+](C)[O-])[nH]c2ccccc2c1=O` (stereo not drawn) came in with a CC50 in the data set with Vero of over 25 µM. Further, in the data set on SARS-CoV-2, the half-maximal effective concentration (EC50) was determined as 13.4 µM. Further, the selectivity ratio in data set [1] came out at 1.9.

`COc1ccc2[nH]c(Nc3cccc(F)c3)c(C(=O)O)c(=O)c2c1` gave a CC50 in the data set with Vero of over 25 µM. Further, a half-maximal response in the data set on SARS-CoV-2 (EC50) required 3.3 µM. For the same compound, the selectivity ratio in [1] turned out to be 7.6.

The compound `CNC(=O)c1c(Nc2cccc(F)c2)[nH]c2cc(Cl)ccc2c1=O` registered a cytotoxic concentration (CC50) in the data set on Vero of over 25 µM. In the data set on SARS-CoV-2, the half-maximal effective concentration (EC50) was 7.9 µM. In addition, the selectivity ratio in data set [1] was found to be 3.2.

Turning to `O=C(O)c1c(Nc2ccc(F)cc2)[nH]c2ccc(Cl)cc2c1=O`, the CC50 in the data set on Vero is over 25 µM. This compound had a 50% effective concentration (EC50) with SARS-CoV-2 of 2.8 µM. In addition, the selectivity ratio in data set [1] worked out at 8.9.

`O=C(O)c1c(Nc2cccc(F)c2)[nH]c2cc(F)c(F)cc2c1=O` yielded a cytotoxic concentration (CC50) in the data set on Vero of over 25 µM. In the data set on SARS-CoV-2, this compound registered an EC50 of 3.3 µM. The selectivity ratio in data set [1] was 7.5.

Regarding `O=C(O)c1c(Nc2ccc(F)cc2)[nH]c2cc(F)c(F)cc2c1=O`, the 50% cytotoxic concentration (CC50) in the data set on Vero is over 25 µM. Moreover, the midpoint of the response in the data set with SARS-CoV-2, the EC50, lay at 3.5 µM. Also, in [1], the selectivity ratio amounted to 7.2.

Turning to `O=C(O)c1c(NC2CCCCC2)[nH]c2cc(Cl)ccc2c1=O`, the 50% cytotoxic concentration (CC50) with Vero is over 25 µM. The same compound showed an EC50 in the data set on SARS-CoV-2 of 4.4 µM. The selectivity ratio in [1] stood at 5.7.

In the data set on Vero, `CCN(CC)CCCC(C)Nc1ccnc2cc(Cl)ccc12` (stereo not drawn) [CHLOROQUINE] registered a half-maximal cytotoxic concentration (CC50) of over 25 µM. For the same compound, the response in the data set on SARS-CoV-2 was half-maximal at 8.2 µM (EC50). The selectivity ratio in data set [1] is 3.
